# The source made the active and inactive calls. The rule behind the calls is not given here.
# Assays:
# [1] = system: Rattus norvegicus; experiment: Anti-allodynic activity in complete freund's adjuvant-induced rat inflammatory pain model assessed as inflammatory mechanical allodynia pretreated at 100 uM intra-cisternally administerd 30 min before CFA injection; format: functional, organism-based
# Outline: (§1)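 Rats briefly anesthetized (<2 min, 2% isoflurane by mask), given intracisternal 5 μL compound (100 μM) or vehicle (saline + 1% DMSO) 30 min before subcutaneous CFA (25 μL, 2.5 mg/kg) into right vibrissa pad. Static mechanical allodynia tested with 6-g von Frey filament on face every 15 or 30 min over 120 min; allodynic score 0–4 (Vos). n=4–6 rats.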
# [2] = system: Rattus norvegicus; experiment: Anti-allodynic activity in complete freund's adjuvant-induced rat inflammatory pain model assessed as inflammatory mechanical allodynia pretreated at 0.17 ug intra-cisternally administerd 30 min before CFA injection relative to control; format: functional; details: dose 0.17 µg, 0.5 h; outline: as §1
# [3] = system: Rattus norvegicus; experiment: Anti-allodynic activity in constriction injury-induced rat neuropathic mechanic allodynia model assessed as inflammatory mechanical allodynia at 0.17 ug intra-cisternally administered on day 14 after injury; format: functional, organism-based; details: dose 0.17 µg, in the assay text read “static mechanical allodynia” for “inflammatory mechanical allodynia”
# Outline: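 Neuropathic model: infraorbital nerve chronic constriction (two loose 4/0 chromic catgut ligatures 1 mm apart, chloral hydrate 400 mg/kg i.p. anesthesia). On day 14, once stable allodynia present, intracisternal 5 μL compound (100 μM) or vehicle (saline + 1% DMSO) under brief isoflurane. Face stimulated with 6-g von Frey filament; allodynic score 0–4; n=5/group; mean ± s.e.m.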
# [4] = molecular target: Mitogen-activated protein kinase 14 (Homo sapiens) (UniProt Q16539); experiment: Inhibition of p38alpha MAPK (unknown origin) assessed as residual activity at 10 uM
# [5] = molecular target: Protein kinase C gamma type (Homo sapiens) (UniProt P05129); experiment: Inhibition of PKC-gamma (unknown origin) assessed as residual activity at 10 uM
# [6] = system: Rattus norvegicus; experiment: Anti-allodynic activity in complete freund's adjuvant-induced rat inflammatory pain model assessed as inflammatory mechanical allodynia pretreated at 100 uM intra-cisternally administerd 30 min before CFA injection measured 120 min after CFA injection relative to control; format: functional; details: 0.5 h; outline: as §1
# [7] = system: Rattus norvegicus; experiment: Anti-allodynic activity in complete freund's adjuvant-induced rat inflammatory pain model assessed as inflammatory mechanical allodynia pretreated at 0.15 ug intra-cisternally administerd 30 min before CFA injection relative to control; format: functional; details: dose 0.15 µg, 0.5 h; outline: as §1
# Sequence of Mitogen-activated protein kinase 14 (Homo sapiens) (Q16539 whole entry): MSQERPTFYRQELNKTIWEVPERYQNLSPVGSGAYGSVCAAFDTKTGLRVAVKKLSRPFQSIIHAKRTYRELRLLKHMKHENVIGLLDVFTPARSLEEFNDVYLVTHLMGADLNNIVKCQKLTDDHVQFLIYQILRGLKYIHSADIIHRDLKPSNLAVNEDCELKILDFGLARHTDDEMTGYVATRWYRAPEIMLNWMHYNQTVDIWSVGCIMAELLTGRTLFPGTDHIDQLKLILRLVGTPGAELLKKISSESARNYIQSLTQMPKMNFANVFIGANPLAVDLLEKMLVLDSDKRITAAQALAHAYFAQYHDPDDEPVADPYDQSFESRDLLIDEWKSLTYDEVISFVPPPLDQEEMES
Activity [5],Structure (SMILES),inhibition [1],further results
,O=c1[nH]cc(Nc2ccccc2)cc1-c1ccccc1Br,Active,inhibition (INH) [2]: 99%; inhibition [3]: Active; Activity [4]: 19%
,O=c1[nH]cc(Nc2ccccc2)cc1-c1ccccc1Cl,Active,
> 85%,O=c1[nH]cc(Nc2ccccc2)cc1-c1cccc2cnccc12,,
,CC(=O)c1cccc(-c2cc(Nc3ccccc3)c[nH]c2=O)c1,Active,
,O=c1[nH]cc(Nc2ccccc2)cc1-c1ccc(O)cc1,Active,
,O=c1[nH]cc(Nc2ccccc2)cc1-c1ccc(C(F)(F)F)cc1,Active,
,NC(=O)c1ccccc1-c1cc(Nc2ccccc2)c[nH]c1=O,Active,
,NC(=O)c1ccc(-c2cc(Nc3ccccc3)c[nH]c2=O)cc1,Active,
> 85%,O=c1[nH]cc(Nc2ccccc2)cc1-c1cncnc1,Active,
,COC(=O)c1ccc(-c2cc(Nc3ccccc3)c[nH]c2=O)cc1,Active,
> 85%,O=c1[nH]cc(Nc2ccccc2)cc1-c1ccncc1,Active,inhibition in vivo at 100 µM [6]: 90%
,O=c1[nH]cc(Nc2ccccc2)cc1-c1ccc(F)cc1F,Active,
> 85%,O=c1[nH]cc(Nc2ccccc2)cc1-c1ccc(F)cc1,Active,
,O=c1[nH]cc(Nc2ccccc2)cc1-c1ccc(OC(F)(F)F)cc1,Active,
,O=c1[nH]cc(Nc2ccccc2)cc1-c1ccnc2ccccc12,Active,
,CCOC(=O)c1ccccc1-c1cc(Nc2ccccc2)c[nH]c1=O,Active,
,O=c1[nH]cc(Nc2ccccc2)cc1-c1cccc(Cl)c1,Active,
> 85%,O=c1[nH]cc(Nc2ccccc2)cc1-c1cccc2cccnc12,Active,
,Cc1ccc(-c2cc(Nc3ccccc3)c[nH]c2=O)cc1,Active,
,O=c1[nH]cc(Nc2ccccc2)cc1-c1cccc2[nH]ccc12,Active,inhibition (INH) [7]: 98%
> 85%,O=c1[nH]cc(Nc2ccccc2)cc1-c1c[nH]c2ccccc12,,
> 85%,O=c1[nH]cc(Nc2ccccc2)cc1-c1ccccc1,Active,
,O=c1[nH]cc(Nc2ccccc2)cc1-c1ccccc1[N+](=O)[O-],Active,

# — ChEMBL document CHEMBL4706480, “Pyridin-2(1H)one derivatives: A possible new class of therapeutics for mechanical allodynia” (Eur J Med Chem, 2020)
